Values belong to the molecule of their own block, whether it stands above or below them. Calls of active or inactive are those of the source. The rule behind the calls is not given here.
What was measured:
[1] = test system: Protein disulfide-isomerase (Homo sapiens), P07237 [H256A]; assay: Inhibition of recombinant human N-terminal His-tagged PDI H256A mutant expressed in Escherichia coli BL21 (DE3) pLysS at 100 uM measured after 1 hr by ANS dye based fluorescence spectra analysis
U-87 MG [2] = assay: Up regulation of HSPA1B gene expression in human U87MG cells at 16 uM incubated for 4 hrs followed by bromouridine addition during last 30 mins of incubation by TRIzol-reagent based Bru-Seq analysis relative to control; assay type: functional, U-87MG ATCC
Summary of the method: (§1)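 U87MG cells exposed to compound or DMSO vehicle for 4 h, with 2 mM bromouridine added for the final 30 min. Total RNA isolated with TRIzol; Bru-labelled nascent RNA captured on anti-BrdU antibody-conjugated magnetic beads and sequenced. Transcript abundance expressed as RPKM relative to DMSO. Experiment performed once.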

U-87 MG [3] = assay: Up regulation of VEGFD gene expression in human U87MG cells at 16 uM incubated for 4 hrs followed by bromouridine addition during last 30 mins of incubation by TRIzol-reagent based Bru-Seq analysis relative to control; assay type: functional, U-87MG ATCC
U-87 MG [4] = assay: Up regulation of TXNRD1 gene expression in human U87MG cells at 16 uM incubated for 4 hrs followed by bromouridine addition during last 30 mins of incubation by TRIzol-reagent based Bru-Seq analysis relative to control; assay type: functional, U-87MG ATCC
U-87 MG [5] = assay: Up regulation of EID3 gene expression in human U87MG cells at 16 uM incubated for 4 hrs followed by bromouridine addition during last 30 mins of incubation by TRIzol-reagent based Bru-Seq analysis relative to control; assay type: functional, U-87MG ATCC; summary of the method: as §1
U-87 MG [6] = assay: Up regulation of BAG3 gene expression in human U87MG cells at 16 uM incubated for 4 hrs followed by bromouridine addition during last 30 mins of incubation by TRIzol-reagent based Bru-Seq analysis relative to control; assay type: functional, U-87MG ATCC; summary of the method: as §1
U-87 MG [7] = assay: Down regulation of HIST1H4B gene expression in human U87MG cells at 16 uM incubated for 4 hrs followed by bromouridine addition during last 30 mins of incubation by TRIzol-reagent based Bru-Seq analysis relative to control; assay type: functional, U-87MG ATCC
U-87 MG [8] = assay: Down regulation of RAD51 gene expression in human U87MG cells at 16 uM incubated for 4 hrs followed by bromouridine addition during last 30 mins of incubation by TRIzol-reagent based Bru-Seq analysis; assay type: functional, cell-based; settings: U-87MG ATCC
Summary of the method: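 Bru-seq in U87MG cells treated at 16 μM for 4 h; 2 mM bromouridine present during the last 30 min. TRIzol total RNA, then anti-BrdU bead capture of labelled RNA and sequencing. Readout is RPKM traces versus DMSO control. Performed once.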

U-87 MG [9] = assay: Up regulation of CHAC1 gene expression in human U87MG cells at 10 uM incubated for 4 hrs followed by bromouridine addition during last 30 mins of incubation by TRIzol-reagent based Bru-Seq analysis relative to control; assay type: functional, U-87MG ATCC; summary of the method: as §1
U-87 MG [10] = assay: Up regulation of HMOX1 gene expression in human U87MG cells at 10 uM incubated for 4 hrs followed by bromouridine addition during last 30 mins of incubation by TRIzol-reagent based Bru-Seq analysis relative to control; assay type: functional, U-87MG ATCC; summary of the method: as §1
U-87 MG [11] = assay: Up regulation of SLC7A11 gene expression in human U87MG cells at 10 uM incubated for 4 hrs followed by bromouridine addition during last 30 mins of incubation by TRIzol-reagent based Bru-Seq analysis relative to control; assay type: functional, U-87MG ATCC
Summary of the method: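 U87MG cells treated 4 h with test compound (10 or 16 μM, as per line) or DMSO; 2 mM bromouridine added for final 30 min. Total RNA isolated with TRIzol, Bru-labelled nascent RNA captured with anti-BrdU antibody magnetic beads and sequenced; transcript abundance (RPKM) compared with DMSO control. Single experiment.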

U-87 MG [12] = assay: Up regulation of HSPH1 gene expression in human U87MG cells at 10 uM incubated for 4 hrs followed by bromouridine addition during last 30 mins of incubation by TRIzol-reagent based Bru-Seq analysis relative to control; assay type: functional, U-87MG ATCC; summary of the method: as §1
U-87 MG [13] = assay: Up regulation of NR4A1 gene expression in human U87MG cells at 10 uM incubated for 4 hrs followed by bromouridine addition during last 30 mins of incubation by TRIzol-reagent based Bru-Seq analysis relative to control; assay type: functional, U-87MG ATCC; summary of the method: as §1
U-87 MG [14] = assay: Up regulation of PSAT1 gene expression in human U87MG cells at 10 uM incubated for 4 hrs followed by bromouridine addition during last 30 mins of incubation by TRIzol-reagent based Bru-Seq analysis relative to control; assay type: functional, U-87MG ATCC; summary of the method: as §1
U-87 MG [15] = assay: Up regulation of DEDD2 gene expression in human U87MG cells at 10 uM incubated for 4 hrs followed by bromouridine addition during last 30 mins of incubation by TRIzol-reagent based Bru-Seq analysis relative to control; assay type: functional, U-87MG ATCC; summary of the method: as §1
U-87 MG [16] = assay: Up regulation of NGF gene expression in human U87MG cells at 10 uM incubated for 4 hrs followed by bromouridine addition during last 30 mins of incubation by TRIzol-reagent based Bru-Seq analysis relative to control; assay type: functional, U-87MG ATCC; summary of the method: as §1
U-87 MG [17] = assay: Up regulation of ADAMTS5 gene expression in human U87MG cells at 10 uM incubated for 4 hrs followed by bromouridine addition during last 30 mins of incubation by TRIzol-reagent based Bru-Seq analysis relative to control; assay type: functional, U-87MG ATCC; summary of the method: as §1
U-87 MG [18] = assay: Down regulation of SLITRK5 gene expression in human U87MG cells at 10 uM incubated for 4 hrs followed by bromouridine addition during last 30 mins of incubation by TRIzol-reagent based Bru-Seq analysis relative to control; assay type: functional, U-87MG ATCC
Summary of the method: (§2)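 Nascent transcription (Bru-seq) in U87MG cells: treatment at 10 μM for 4 h, with 2 mM bromouridine added for the final 30 min. Total RNA isolated with TRIzol; Bru-labelled RNA captured using anti-BrdU antibody on magnetic beads, then sequenced. Transcript traces reported as RPKM compared with DMSO-treated cells. Single experiment.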

U-87 MG [19] = assay: Down regulation of AKAP5 gene expression in human U87MG cells at 10 uM incubated for 4 hrs followed by bromouridine addition during last 30 mins of incubation by TRIzol-reagent based Bru-Seq analysis relative to control; assay type: functional, U-87MG ATCC
U-87 MG [20] = assay: Down regulation of ST8SIA4 gene expression in human U87MG cells at 10 uM incubated for 4 hrs followed by bromouridine addition during last 30 mins of incubation by TRIzol-reagent based Bru-Seq analysis relative to control; assay type: functional, U-87MG ATCC; summary of the method: as §2
U-87 MG [21] = assay: Down regulation of C11orf87 gene expression in human U87MG cells at 10 uM incubated for 4 hrs followed by bromouridine addition during last 30 mins of incubation by TRIzol-reagent based Bru-Seq analysis relative to control; assay type: functional, U-87MG ATCC
U-87 MG [22] = assay: Down regulation of BARD1 gene expression in human U87MG cells at 10 uM incubated for 4 hrs followed by bromouridine addition during last 30 mins of incubation by TRIzol-reagent based Bru-Seq analysis relative to control; assay type: functional, U-87MG ATCC
U-87 MG [23] = assay: Down regulation of CCNA2 gene expression in human U87MG cells at 10 uM incubated for 4 hrs followed by bromouridine addition during last 30 mins of incubation by TRIzol-reagent based Bru-Seq analysis relative to control; assay type: functional, U-87MG ATCC

Chain of Protein disulfide-isomerase (Homo sapiens), P07237 [H256A] (P07237 whole entry H256A): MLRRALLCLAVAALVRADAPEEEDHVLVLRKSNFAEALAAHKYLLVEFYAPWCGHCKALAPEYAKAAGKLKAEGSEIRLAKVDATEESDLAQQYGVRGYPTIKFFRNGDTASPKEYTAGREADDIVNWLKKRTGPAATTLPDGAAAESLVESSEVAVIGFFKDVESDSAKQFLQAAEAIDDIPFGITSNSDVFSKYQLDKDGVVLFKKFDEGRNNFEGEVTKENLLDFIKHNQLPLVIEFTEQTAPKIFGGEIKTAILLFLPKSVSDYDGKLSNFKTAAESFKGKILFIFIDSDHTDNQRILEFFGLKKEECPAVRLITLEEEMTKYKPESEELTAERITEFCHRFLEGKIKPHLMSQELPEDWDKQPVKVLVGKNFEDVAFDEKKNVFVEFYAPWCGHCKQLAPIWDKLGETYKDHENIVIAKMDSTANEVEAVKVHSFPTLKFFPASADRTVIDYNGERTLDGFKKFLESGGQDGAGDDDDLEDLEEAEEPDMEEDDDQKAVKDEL

inhibition [1]: Active
SMILES: CCCCCN(CCCCC)S(=O)(=O)c1ccc(C(=O)/C=C/c2cccc(O)c2)cc1

SMILES: COC(=O)c1cccc(/C=C/C(=O)c2cccc(O)c2)c1
fold change (FC) (U-87 MG [2]): 10.2
fold change (FC) (U-87 MG [3]): 6.2
fold change (FC) (U-87 MG [4]): 5.4
fold change (FC) (U-87 MG [5]): 4.8
fold change (FC) (U-87 MG [6]): 1.9
fold change (FC) (U-87 MG [7]): 2.7
Activity (U-87 MG [8]): Active

SMILES: CCCCCN(CCCCC)S(=O)(=O)c1ccc(C(=O)/C=C/c2cccc(C#N)c2)cc1
fold change (FC) (U-87 MG [9]): 40.9
fold change (FC) (U-87 MG [10]): 27.6
fold change (FC) (U-87 MG [11]): 20.8
fold change (FC) (U-87 MG [12]): 20
fold change (FC) (U-87 MG [13]): 18.9
fold change (FC) (U-87 MG [14]): 11.7
fold change (FC) (U-87 MG [15]): 11
fold change (FC) (U-87 MG [16]): 10
fold change (FC) (U-87 MG [17]): 9.6
fold change (FC) (U-87 MG [18]): 3.6
fold change (FC) (U-87 MG [19]): 3.4
fold change (FC) (U-87 MG [20]): 3.1
fold change (FC) (U-87 MG [21]): 2.4
fold change (FC) (U-87 MG [22]): 2.3
fold change (FC) (U-87 MG [23]): 2.3

From ChEMBL document CHEMBL4390639, “Design, Synthesis, and Biological Evaluation of Novel Allosteric Protein Disulfide Isomerase Inhibitors” (J Med Chem, 2019)
